Results as given in publication PMC12126168 (Drug Design, Development and Therapy, 2025).

Columns and labels:
various tumor cell lines = experiment: Antiproliferative activity on various tumor cell lines; format: cell-based; conditions: read-out: IC50 against a variety of cell lines
Method in brief: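 Cells seeded at 1000 per well in 18 μL medium and pre-incubated 24 h at 37°C, 5% CO2. Test compound in DMSO (final DMSO <0.1%) added at 10 points, 2-fold dilutions from 10 μM, then cultured 72 h. Cell-Titer glo reagent added and […]. Inhibition computed per concentration and IC50 obtained from sigmoid curve fit.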

[1] = Single-dose pharmacokinetics in SD rats; format: in vivo; conditions: after gavage or tail vein injection of V12
Method in brief: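 Male SD rats (240–280 g), 4 groups of 3. Compound in DMSO/castor oil/saline 5%/5%/90%, dosed 1 mg/kg i.v. or 10 mg/kg orally. Blood drawn from fundus venous plexus at 2, 5, 15, 30 min and 1, 2, 4, 8, 24 h into heparin tubes, then centrifuged at 4°C for plasma. Plasma levels measured by LC-MS/MS with non-compartmental analysis.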

[2] = Body weight of nude mice after oral administration; format: in vivo; conditions: oral doses 100 mg/kg and 300 mg/kg

Question: Which IC50 (various tumor cell lines) does the source give for `CONC(=O)c1cccc2c1cc(C)n2-c1nc2c(c(NCc3ccccc3)n1)CCCN2` [V12, 1-(4-(Benzylamino)-5,6,7,8-Tetrahydropyrido[2,3-D]pyrimidin-2-Yl)-N-Methoxy-2-Methyl-1H-Indole-4-Carboxamide] here?
Answer: The IC50 was under 1000 nM.

Question: And the metabolism in vivo [1]?
Answer: The metabolism in vivo was “rapidly metabolizes into V13”.

Question: What about the “body weight of the nude mice” value [2] of the same molecule?
Answer: The value was “comparable to that of the control group”.

Question: With `Cc1cc2c(C(=O)O)cccc2n1-c1nc2c(c(NCc3ccccc3)n1)CCCN2` [V13, 1-(4-(Benzylamino)-5,6,7,8-Tetrahydropyrido[2,3-D]pyrimidin-2-Yl)-2-Methyl-1H-Indole-4-Carboxylic Acid] as the molecule, how does the IC50 (various tumor cell lines) read?
Answer: The IC50 was under 1000 nM.
